This is an account of results in the RNAGym collection of RNA variant scans (doi:10.1126/science.aae0568).

This sample holds only a part of the variants without activity.

First the molecules themselves.
B1: tRNA (parent)
chain: GUUCCGUUGGCGUAAUGGUAACGCGUCUCCCUCCUAAGGAGAAGACUGCGGGUUCGAGUCCCGUACGGAACG

The series covers variants of B1. Briefly: yeast fitness relative to wild type (ratio to wild type); higher = fitter; tRNA-Arg(CCU), competitive growth, 37 C, YPD. The method, boiled down:
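Variants of the tRNA-Arg(CCU) gene were chemically synthesised with a 3% per-site mutation rate across 69 sites and placed at the native genomic locus in Saccharomyces cerevisiae. Six parallel replicates of the pooled strains were competed in YPD at 37°C for 24 hours, and gene amplicons from the start and end populations were read by 100-nucleotide paired-end sequencing. Darwinian fitness relative to wild type was derived from changes in genotype frequencies. Genotypes required ≥ 100 starting reads, and estimates < 0.5 were set to 0.5.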
With GUUCCGUUGGUGUAAUGGUAACGCGUCUCCCUCCUAAGGAGAAGACUGCGGGUUCGAGUCCCGUUCGCAACG [C11U A65U G68C], the yeast fitness was determined as 0.592.
On to GUUCCGUUGGUGUAAUGGUAAGGCGUCUCCCUCCUAAGGAGGAGACUGCGGGUUCGAGCCCCGUACGGAACG [C11U C22G A42G U59C], for which the yeast fitness is no more than 0.5.
To GUUCCGUUGGUGUAAUGGUAACGGGUCUCCCUCCUAAGGAGAAGACUGCGGGUUCGAGUCCGGUACGGAACG [C11U C24G C62G] belongs no more than 0.5; to GUUCCGUUGGUGUAAUGGUAACGUGUCUCUCUCCUAAGGAGAAGACUGCGGGUUCGCGUCCCCUACGGAACG [C11U C24U C30U A57C G63C], no more than 0.5.
To GUUCCGUUGGUGUAAUGGUAACGCGUCUCCCUCCUAAGGAGAAGACUGCGGGUUCGCGUCCCGUACGGAACG [C11U A57C] belongs 0.622; to GUUCCGUUGGUGUAAUGGUAACGCGUCUCCCUCCUAAGGAGAAGACUGCGGGUUCGGGUCCCGUACGGAACG [C11U A57G], 0.816; to GUUCCGUUGGUGUAAUGGUAAUGCGUCUCCCUCCUAAGGCGAAGACUGCGGGUUCGAGUCCCGUACGGAACG [C11U C22U A40C], 0.558.
With GUUCCGUUGGUGUAAUGGUAACGGGUCUCCCUCCUAAGGAGAAGACUGCGGGUUCGAGUCCCCUACAGAACG [C11U C24G G63C G67A] the figure was 0.568.
As to GUUCCGUUGGUGUAAUGGUAAUGCGUCUCCCUCCUAAGGAGAAGACUGCGGGUUCGAGUCCCGUACGGAACG [C11U C22U], the yeast fitness was found to be 0.855.
With GUUCCGUUGGUGUAAUGGUAAGGCGUCUCCCUCCUAAGGAGAAGACUGCGGGUUCGAGUCCCGUACGGAACG [C11U C22G] the figure was 0.875; with GUUCCGUUGGUGUAAUGGUAAUGCGUCUCCCUCCUAAGGAGAAGACUCCGGGUGUGAGUCCCGUACGGAACG [C11U C22U G48C U54G C55U], no more than 0.5; with GUUCCGUUGGUGUAAUGGUAAGGCGUCUCCCUCCUAAGGAGAAGACUGCGGGUUCGAGUCCCGUACGGAUCG [C11U C22G A70U], 0.722.
With GUUCCGUUGGUGUAAUGGUAAGGCGUCUCCCUUCUAAGGAGAAGACUGCGGGUUCGAGUCCCGUACGGAACG [C11U C22G C33U] the figure was no more than 0.5.
To GUUCCGUUGGUGUAAUGGUAACGCGUCUCCCUCCUAAGGAGAAGUCUGCGGGUUCGAGUCCCGUACGGACCG [C11U A45U A70C] belongs 1.06; to GUUCCGUUGGUGUAAUGGUAACGGGUCUCCCUACUAAGGCGAAGACUGCGGGUUCGAGUCCCGUUCGGAACG [C11U C24G C33A A40C A65U], 0.641.
In the case of GUUCCGUUGGUGUAAUGGUAAUGCGUCUCCCUCCUAAGGAGAAGACUGCGGGUUCGUGUCCCGUACGGAACG [C11U C22U A57U], the yeast fitness amounted to 0.512.
To GUUCCGUUGGUGUAAUGGUAAGGCGUCUGCCUCCUAAGGAAAAGACUGCGGGUACGAGUCCCGUACGGAACG [C11U C22G C29G G41A U54A] belongs no more than 0.5.
Take GUUCCGUUGGUGUAAUGGUAAUGCGUCUCCCUCCUAAGGAGAACACUGCGGGUUCGAGUCCUGUACGGAACG [C11U C22U G44C C62U]: the yeast fitness was no more than 0.5.
With GUUCCGUUGGUGUAAUGGUAACGCGUCUCCCUCCUAAGGAGAAGACUGCGGGUUCGCGUUCCGUACCGAACG [C11U A57C C60U G67C] the figure was 0.589; with GUUCCGUUGGUGUAAUGGUAACGCGUCUCCCUCCUAAGGAGAAGUCUGGGGGUUCGAGUCCCGUUCGGAACG [C11U A45U C49G A65U], no more than 0.5.
With GUUCCGUUGGUGUAAUGGUAAAGCGUCUGCCUUCUAAGGAGAAGACUGCGGGUUCCAGUCCCGUACGGAACG [C11U C22A C29G C33U G56C] the figure was no more than 0.5; with GUUCCGUUGGUGUAAUGGUAACGGGUCUCCCUCCUAAGGAGAAGACUGCUGGUUCGAGUCCCCUACAGAACG [C11U C24G G50U G63C G67A], no more than 0.5; with GUUCCGUUGGUGUAAUGGUAACGCGUCUCCCUCCUAAGGAGAAGACUGCGGGUUCGGGCCCCGUACAGAACG [C11U A57G U59C G67A], no more than 0.5.
With GUUCCGUUGGUGUAAUGGUAACGGGUCUCCCUCCUAAGGAGAAGCCUGCGGGUUCGAGUACCGUACGUAACG [C11U C24G A45C C60A G68U] the figure was no more than 0.5; with GUUCCGUUGGUGUAAUGGUAACGCGUCUCCCUCCUAAGGAGAAGACUGCGGGUUCGAGUCCCGUACGGUACG [C11U A69U], 0.949.
Take GUUCCGUUGGUGUAAUGGUAACGGGUCUCCCUCCUAAGGAGGAGACUGCGGGUUCGAGUCCCGUACGGAACG [C11U C24G A42G]: the yeast fitness is no more than 0.5.
With GUUCCGUUGGUGUAAUGGUAAAGCGUCUGCCUUCUAAGGAGAAGACUGCGGGUUCGAGUCCCGUACGGAACG [C11U C22A C29G C33U] the figure was 0.519.
With GUUCCGUUGGUGUAAUGGUAACGUGUCUCCCUCCUAAGGAGAAGGGUGCGGGUUGGAGUCCCGUACGGAACG [C11U C24U A45G C46G C55G] the figure was no more than 0.5; with GUUCCGUUGGUGUAAUGGUAACGGGUCUCCCUCCUAAGGAGAAGACUGCGGGUUCGAGUCCCGUACGGAUCG [C11U C24G A70U], 0.557; with GUUCCGUUGGUGUAAUGGUAACGCGUCUCCCUCCUAAGGAGAAGUCUGCGGGUUCGAGUCCCGUACGGCACG [C11U A45U A69C], 0.874.
Consider GUUCCGUUGGUGUAAUGGUAACGCGUCUCCCUCCUAAGGAGAAGUCUGCGGGUUCGAGUCCCGUACGGUACG [C11U A45U A69U], for which the yeast fitness is 0.915.
With GUUCCGUUGGUGUAAUGGUAAUGCGUCUCCCUCCUAAGGAGAAGACUGCGGGUUCGUGUCCCGUACGGACCG [C11U C22U A57U A70C] the figure was no more than 0.5; with GUUCCGUUGGUGUAAUGGUAACGCGUCUCCCUCCUAAGGAGAAGACUGCGGGUUCGAGUCCCGUUCGGAGCG [C11U A65U A70G], 0.696.
To GUUCCGUUGGUGUAAUGGUAAGGCGUCUGCCUCCUAAGGAAAAGACUGCGGGUACGAGUCCCGGACGGAACG [C11U C22G C29G G41A U54A U64G] belongs no more than 0.5; to GUUCCGUUGGUGUAAUGGUAACGGGUGUCCCUCCUAAGGAGAAGACUGCGGGUUCGAGUCCCGUACGGAACG [C11U C24G C27G], no more than 0.5; to GUUCCGUUGGUGUAAUGGUAAUGCGUCUGCCUCUUAAGGAGAAGACUCCGGGUUCGGGUCCCGUACGGAACG [C11U C22U C29G C34U G48C A57G], no more than 0.5.
To GUUCCGUUGGUGUAAUGGUAACGCGUCUCCCUCCUAAGGAGAAGUCUGCGGGCUCGAGUCCCGUACGGAACG [C11U A45U U53C] belongs 0.66; to GUUCCGUUGGUGUAAUGGUAACGCGUCUCCCUCCUAAGGAGAAGUCUGCGGGUGCGAGUCCCGUACGGAACG [C11U A45U U54G], no more than 0.5.
